Screening data: PubChem BioAssay, The Scripps Research Institute Molecular Screening Center
TbMetRS inhib: Trypanosoma brucei MetRS inhibition; purified T. brucei MetRS, ATP depletion, Kinase-Glo luminescence; inhibition, % at 11.9 µM; 0.4% of 360,000 active;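 active = inhibition above a per-plate cutoff of the control wells' mean inhibition plus 3 SD, cut at about 5.5% in these data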;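 note: 0% = DMSO wells median and 100% = median of wells with control inhibitor compound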
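Dosing: 11.9 µM compound single dose, 0.9% DMSO; Assay system: purified T. brucei MetRS enzyme; Measured by: Kinase-Glo luciferase luminescence reporting remaining unconsumed ATP; Schedule: 15 min plus 2 h at 25 °C.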
PLC-beta3 inh: inhibitors of human phospholipase C beta3; Q01970; Purified PLC-beta3, fluorogenic substrate, fluorescence; inhibition, % at 12.2 µM; 0.18% of 370,000 active; in the data active = inhibition above about 11%;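 note: 0% = median of compound wells on plate and 100% = full blocker control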
HGIII-sPLA2 inh: Blocks human group III sPLA2 activity | AID 743126 | QFRET BODIPY PC-A2 liposome hydrolysis, fluorescence | 0.56% of 370,000 active | inhibition, % at 12.2 µM;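 active = inhibition above mean plus 3 SD of compounds lying within the high and low control bounds, cut at about 19% in these data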;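 note: 0% = median of test compound wells and 100% = no enzyme DMSO wells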
PLCg1 inh: blocks human PLC-gamma1 enzyme activity; AID 720700; purified PLC-gamma1, fluorogenic substrate, fluorescence; P19174; inhibition, % at 12.2 µM; 0.84% of 370,000 active; in the data active = inhibition above about 9.5%
TbMetRS confirm: confirmation of Trypanosoma brucei MetRS inhibitors | 93% of 1,400 active | shares compounds with TbMetRS inhib | AID 624412 | T. brucei MetRS enzyme, luminescence (ATP depletion) | inhibition, % at 11.9 µM; in the data active = inhibition above about 7%
Jurkat cytotox: counter-screen for T. brucei MetRS inhibitors: Jurkat cell cytotoxicity; 12% of 1,400 active; inhibition, % at 8.3 µM; AID 624413; shares compounds with TbMetRS inhib; Jurkat cells viability, ATP luminescence; in the data active = inhibition above about 15%;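 note: 0% = vehicle and 100% = reference inhibitor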
TbMetRS FP orth: inhibits T. brucei methionyl tRNA synthetase in orthogonal FP test. shares compounds with TbMetRS inhib. purified T. brucei MetRS, fluorescence polarization. inhibition, % at 11.9 µM. 44% of 1,400 active; in the data active = inhibition above about 17%;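 note: 0% = vehicle wells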
* hit, by the source's call. Sampled rows, rich in hits. Any-hit rate of the full collection: about 1.9%.

For O=C(Cn1cnc2ccccc21)Nc1cc(C(F)(F)F)ccc1N1CCOCC1 the results were TbMetRS inhib 27*, PLC-beta3 inh 1, HGIII-sPLA2 inh -7, PLCg1 inh 1, TbMetRS confirm 43*, Jurkat cytotox -2 and TbMetRS FP orth 23*.
Screening COc1ccc(NC(=O)N2CCC(N(C)CCC(C)C)CC2)cc1OC returned PLC-beta3 inh 5, HGIII-sPLA2 inh 0 and PLCg1 inh -1.
For Cc1[nH]c2ccccc2c1C(=O)C(=O)N1CC=C(c2ccccc2)CC1 the results were TbMetRS inhib 9.1*, PLC-beta3 inh -8, HGIII-sPLA2 inh -19, PLCg1 inh -6, TbMetRS confirm 13*, Jurkat cytotox 10 and TbMetRS FP orth 1.
Screening COc1ccc([C@H]2CN(c3ccc(OC)cc3)C(=O)[C@@H]2CC(=O)Nc2ccc(Br)cc2)cc1 returned TbMetRS inhib 8.6*, PLC-beta3 inh 0, HGIII-sPLA2 inh -8, PLCg1 inh 1, TbMetRS confirm 19*, Jurkat cytotox 10 and TbMetRS FP orth 8.
For COc1ccc(/C(C)=N\NC(=O)c2ccco2)cc1 the results were PLC-beta3 inh 1, HGIII-sPLA2 inh 8 and PLCg1 inh -6.
Screening Clc1ccc2[nH]c3c(c2c1)CCc1cn[nH]c1-3 returned TbMetRS inhib 32*, PLC-beta3 inh -20, HGIII-sPLA2 inh -14, PLCg1 inh -14, TbMetRS confirm 28*, Jurkat cytotox 5 and TbMetRS FP orth 100*.
CC1CCCN(CCCOc2ccc(Cl)cc2Br)C1 (stereo not given) was read as TbMetRS inhib 11*, PLC-beta3 inh 2, HGIII-sPLA2 inh -2, PLCg1 inh -1, TbMetRS confirm 23*, Jurkat cytotox 9 and TbMetRS FP orth 4.
Screening O=C(CCSc1ccc(Br)cc1)Nc1cccnc1 returned TbMetRS inhib 6.4*, PLC-beta3 inh 2, HGIII-sPLA2 inh -3, PLCg1 inh 0, TbMetRS confirm 11*, Jurkat cytotox -3 and TbMetRS FP orth 4.
`O=C(COC(=O)CCCNC(=O)c1ccc(Cl)cc1)Nc1ccc(Br)cc1` gave TbMetRS inhib 0, PLC-beta3 inh 1, HGIII-sPLA2 inh 10 and PLCg1 inh -1.
For COc1cc2c(cc1OC)CN(c1ccc([N+](=O)[O-])cc1C#N)CC2 the results were TbMetRS inhib 11*, PLC-beta3 inh -43, HGIII-sPLA2 inh -1, PLCg1 inh -37, TbMetRS confirm 19*, Jurkat cytotox 19* and TbMetRS FP orth 8.
`O=C(CCc1ccncc1)N1CCCC(Nc2ccc(F)cc2)C1` (stereo not given) gave TbMetRS inhib 0, PLC-beta3 inh -3, HGIII-sPLA2 inh 2 and PLCg1 inh -4.
Screening O=C(NCC1CCN(C(=O)C(=O)c2cccs2)CC1)c1ccc2ccccc2c1 returned PLC-beta3 inh 2, HGIII-sPLA2 inh -11 and PLCg1 inh -2.
Screening CC(C)Nc1ccc(Nc2ccnc3cc4ccccc4cc23)cc1 returned TbMetRS inhib 85*, PLC-beta3 inh 0, HGIII-sPLA2 inh 0, PLCg1 inh -5, TbMetRS confirm 88*, Jurkat cytotox 80* and TbMetRS FP orth 90*.
For CCN(C(=O)C1CCCN1S(=O)(=O)c1cccc2nsnc12)c1ccccc1 (stereo not given) the results were TbMetRS inhib -1, PLC-beta3 inh 8, HGIII-sPLA2 inh 5 and PLCg1 inh 8.
CCOC(=O)C1CCN(Cc2ccc(OC)c(OCc3ccccc3)c2)CC1 was read as TbMetRS inhib -1, PLC-beta3 inh -5, HGIII-sPLA2 inh 5 and PLCg1 inh 2.
Screening CN(CCOC(=O)c1occ2ccccc12)C1CN(Cc2cn(Cc3ccccc3Cl)nn2)S(=O)(=O)C1 (stereo not given) returned PLC-beta3 inh 2, HGIII-sPLA2 inh -4 and PLCg1 inh -1.
For Oc1ccc(/C=N/Nc2ccnc3cc(Cl)ccc23)cc1O the results were TbMetRS inhib 5.6*, PLC-beta3 inh -54, HGIII-sPLA2 inh 14, PLCg1 inh -32, TbMetRS confirm 13*, Jurkat cytotox 77* and TbMetRS FP orth 26*.
`OC(c1ccc(Cl)c(F)c1)c1ncc(-c2ccc(Cl)cc2)[nH]1` (stereo not given) gave TbMetRS inhib 5.8*, PLC-beta3 inh 1, HGIII-sPLA2 inh -13, PLCg1 inh 2, TbMetRS confirm 41*, Jurkat cytotox 8 and TbMetRS FP orth 17.
